Measured values: article PMC2956778 (Biochemical and biophysical research communications, 2010)
“Also recorded” adds a separate entry of the source. Read-outs that look alike come from different tables or passages of the source.

Tests used:
[1] = Membrane permeability assay; set-up: species or system rabbit
[2] = tested on: microsomes from bovine brain cerebrum
[3] = target: Ca2+-saturated CaM bound to RyR1 (skeletal SR vesicles) (Homo sapiens, UniProt P0DP23); assay: [35S]CaM binding to skeletal SR vesicles; set-up: species or system rabbit; details: for Effect on [35S]CaM binding to SR vesicles: LPC effect probably an artefact (also decreased nonspecific binding)
[4] = tested on: complex between CaM and the peptide representing the CaM-binding domain of RyR1; details: cited from earlier work
[5] = target: RyR1 (skeletal SR vesicles) (Oryctolagus cuniculus, UniProt P11716); assay: [3H]ryanodine binding to skeletal SR vesicles; set-up: species or system rabbit; details: for Effect on [3H]ryanodine binding: 50 μM free Ca2+
RyR1 (skeletal SR vesicles), sequence (P11716 whole entry): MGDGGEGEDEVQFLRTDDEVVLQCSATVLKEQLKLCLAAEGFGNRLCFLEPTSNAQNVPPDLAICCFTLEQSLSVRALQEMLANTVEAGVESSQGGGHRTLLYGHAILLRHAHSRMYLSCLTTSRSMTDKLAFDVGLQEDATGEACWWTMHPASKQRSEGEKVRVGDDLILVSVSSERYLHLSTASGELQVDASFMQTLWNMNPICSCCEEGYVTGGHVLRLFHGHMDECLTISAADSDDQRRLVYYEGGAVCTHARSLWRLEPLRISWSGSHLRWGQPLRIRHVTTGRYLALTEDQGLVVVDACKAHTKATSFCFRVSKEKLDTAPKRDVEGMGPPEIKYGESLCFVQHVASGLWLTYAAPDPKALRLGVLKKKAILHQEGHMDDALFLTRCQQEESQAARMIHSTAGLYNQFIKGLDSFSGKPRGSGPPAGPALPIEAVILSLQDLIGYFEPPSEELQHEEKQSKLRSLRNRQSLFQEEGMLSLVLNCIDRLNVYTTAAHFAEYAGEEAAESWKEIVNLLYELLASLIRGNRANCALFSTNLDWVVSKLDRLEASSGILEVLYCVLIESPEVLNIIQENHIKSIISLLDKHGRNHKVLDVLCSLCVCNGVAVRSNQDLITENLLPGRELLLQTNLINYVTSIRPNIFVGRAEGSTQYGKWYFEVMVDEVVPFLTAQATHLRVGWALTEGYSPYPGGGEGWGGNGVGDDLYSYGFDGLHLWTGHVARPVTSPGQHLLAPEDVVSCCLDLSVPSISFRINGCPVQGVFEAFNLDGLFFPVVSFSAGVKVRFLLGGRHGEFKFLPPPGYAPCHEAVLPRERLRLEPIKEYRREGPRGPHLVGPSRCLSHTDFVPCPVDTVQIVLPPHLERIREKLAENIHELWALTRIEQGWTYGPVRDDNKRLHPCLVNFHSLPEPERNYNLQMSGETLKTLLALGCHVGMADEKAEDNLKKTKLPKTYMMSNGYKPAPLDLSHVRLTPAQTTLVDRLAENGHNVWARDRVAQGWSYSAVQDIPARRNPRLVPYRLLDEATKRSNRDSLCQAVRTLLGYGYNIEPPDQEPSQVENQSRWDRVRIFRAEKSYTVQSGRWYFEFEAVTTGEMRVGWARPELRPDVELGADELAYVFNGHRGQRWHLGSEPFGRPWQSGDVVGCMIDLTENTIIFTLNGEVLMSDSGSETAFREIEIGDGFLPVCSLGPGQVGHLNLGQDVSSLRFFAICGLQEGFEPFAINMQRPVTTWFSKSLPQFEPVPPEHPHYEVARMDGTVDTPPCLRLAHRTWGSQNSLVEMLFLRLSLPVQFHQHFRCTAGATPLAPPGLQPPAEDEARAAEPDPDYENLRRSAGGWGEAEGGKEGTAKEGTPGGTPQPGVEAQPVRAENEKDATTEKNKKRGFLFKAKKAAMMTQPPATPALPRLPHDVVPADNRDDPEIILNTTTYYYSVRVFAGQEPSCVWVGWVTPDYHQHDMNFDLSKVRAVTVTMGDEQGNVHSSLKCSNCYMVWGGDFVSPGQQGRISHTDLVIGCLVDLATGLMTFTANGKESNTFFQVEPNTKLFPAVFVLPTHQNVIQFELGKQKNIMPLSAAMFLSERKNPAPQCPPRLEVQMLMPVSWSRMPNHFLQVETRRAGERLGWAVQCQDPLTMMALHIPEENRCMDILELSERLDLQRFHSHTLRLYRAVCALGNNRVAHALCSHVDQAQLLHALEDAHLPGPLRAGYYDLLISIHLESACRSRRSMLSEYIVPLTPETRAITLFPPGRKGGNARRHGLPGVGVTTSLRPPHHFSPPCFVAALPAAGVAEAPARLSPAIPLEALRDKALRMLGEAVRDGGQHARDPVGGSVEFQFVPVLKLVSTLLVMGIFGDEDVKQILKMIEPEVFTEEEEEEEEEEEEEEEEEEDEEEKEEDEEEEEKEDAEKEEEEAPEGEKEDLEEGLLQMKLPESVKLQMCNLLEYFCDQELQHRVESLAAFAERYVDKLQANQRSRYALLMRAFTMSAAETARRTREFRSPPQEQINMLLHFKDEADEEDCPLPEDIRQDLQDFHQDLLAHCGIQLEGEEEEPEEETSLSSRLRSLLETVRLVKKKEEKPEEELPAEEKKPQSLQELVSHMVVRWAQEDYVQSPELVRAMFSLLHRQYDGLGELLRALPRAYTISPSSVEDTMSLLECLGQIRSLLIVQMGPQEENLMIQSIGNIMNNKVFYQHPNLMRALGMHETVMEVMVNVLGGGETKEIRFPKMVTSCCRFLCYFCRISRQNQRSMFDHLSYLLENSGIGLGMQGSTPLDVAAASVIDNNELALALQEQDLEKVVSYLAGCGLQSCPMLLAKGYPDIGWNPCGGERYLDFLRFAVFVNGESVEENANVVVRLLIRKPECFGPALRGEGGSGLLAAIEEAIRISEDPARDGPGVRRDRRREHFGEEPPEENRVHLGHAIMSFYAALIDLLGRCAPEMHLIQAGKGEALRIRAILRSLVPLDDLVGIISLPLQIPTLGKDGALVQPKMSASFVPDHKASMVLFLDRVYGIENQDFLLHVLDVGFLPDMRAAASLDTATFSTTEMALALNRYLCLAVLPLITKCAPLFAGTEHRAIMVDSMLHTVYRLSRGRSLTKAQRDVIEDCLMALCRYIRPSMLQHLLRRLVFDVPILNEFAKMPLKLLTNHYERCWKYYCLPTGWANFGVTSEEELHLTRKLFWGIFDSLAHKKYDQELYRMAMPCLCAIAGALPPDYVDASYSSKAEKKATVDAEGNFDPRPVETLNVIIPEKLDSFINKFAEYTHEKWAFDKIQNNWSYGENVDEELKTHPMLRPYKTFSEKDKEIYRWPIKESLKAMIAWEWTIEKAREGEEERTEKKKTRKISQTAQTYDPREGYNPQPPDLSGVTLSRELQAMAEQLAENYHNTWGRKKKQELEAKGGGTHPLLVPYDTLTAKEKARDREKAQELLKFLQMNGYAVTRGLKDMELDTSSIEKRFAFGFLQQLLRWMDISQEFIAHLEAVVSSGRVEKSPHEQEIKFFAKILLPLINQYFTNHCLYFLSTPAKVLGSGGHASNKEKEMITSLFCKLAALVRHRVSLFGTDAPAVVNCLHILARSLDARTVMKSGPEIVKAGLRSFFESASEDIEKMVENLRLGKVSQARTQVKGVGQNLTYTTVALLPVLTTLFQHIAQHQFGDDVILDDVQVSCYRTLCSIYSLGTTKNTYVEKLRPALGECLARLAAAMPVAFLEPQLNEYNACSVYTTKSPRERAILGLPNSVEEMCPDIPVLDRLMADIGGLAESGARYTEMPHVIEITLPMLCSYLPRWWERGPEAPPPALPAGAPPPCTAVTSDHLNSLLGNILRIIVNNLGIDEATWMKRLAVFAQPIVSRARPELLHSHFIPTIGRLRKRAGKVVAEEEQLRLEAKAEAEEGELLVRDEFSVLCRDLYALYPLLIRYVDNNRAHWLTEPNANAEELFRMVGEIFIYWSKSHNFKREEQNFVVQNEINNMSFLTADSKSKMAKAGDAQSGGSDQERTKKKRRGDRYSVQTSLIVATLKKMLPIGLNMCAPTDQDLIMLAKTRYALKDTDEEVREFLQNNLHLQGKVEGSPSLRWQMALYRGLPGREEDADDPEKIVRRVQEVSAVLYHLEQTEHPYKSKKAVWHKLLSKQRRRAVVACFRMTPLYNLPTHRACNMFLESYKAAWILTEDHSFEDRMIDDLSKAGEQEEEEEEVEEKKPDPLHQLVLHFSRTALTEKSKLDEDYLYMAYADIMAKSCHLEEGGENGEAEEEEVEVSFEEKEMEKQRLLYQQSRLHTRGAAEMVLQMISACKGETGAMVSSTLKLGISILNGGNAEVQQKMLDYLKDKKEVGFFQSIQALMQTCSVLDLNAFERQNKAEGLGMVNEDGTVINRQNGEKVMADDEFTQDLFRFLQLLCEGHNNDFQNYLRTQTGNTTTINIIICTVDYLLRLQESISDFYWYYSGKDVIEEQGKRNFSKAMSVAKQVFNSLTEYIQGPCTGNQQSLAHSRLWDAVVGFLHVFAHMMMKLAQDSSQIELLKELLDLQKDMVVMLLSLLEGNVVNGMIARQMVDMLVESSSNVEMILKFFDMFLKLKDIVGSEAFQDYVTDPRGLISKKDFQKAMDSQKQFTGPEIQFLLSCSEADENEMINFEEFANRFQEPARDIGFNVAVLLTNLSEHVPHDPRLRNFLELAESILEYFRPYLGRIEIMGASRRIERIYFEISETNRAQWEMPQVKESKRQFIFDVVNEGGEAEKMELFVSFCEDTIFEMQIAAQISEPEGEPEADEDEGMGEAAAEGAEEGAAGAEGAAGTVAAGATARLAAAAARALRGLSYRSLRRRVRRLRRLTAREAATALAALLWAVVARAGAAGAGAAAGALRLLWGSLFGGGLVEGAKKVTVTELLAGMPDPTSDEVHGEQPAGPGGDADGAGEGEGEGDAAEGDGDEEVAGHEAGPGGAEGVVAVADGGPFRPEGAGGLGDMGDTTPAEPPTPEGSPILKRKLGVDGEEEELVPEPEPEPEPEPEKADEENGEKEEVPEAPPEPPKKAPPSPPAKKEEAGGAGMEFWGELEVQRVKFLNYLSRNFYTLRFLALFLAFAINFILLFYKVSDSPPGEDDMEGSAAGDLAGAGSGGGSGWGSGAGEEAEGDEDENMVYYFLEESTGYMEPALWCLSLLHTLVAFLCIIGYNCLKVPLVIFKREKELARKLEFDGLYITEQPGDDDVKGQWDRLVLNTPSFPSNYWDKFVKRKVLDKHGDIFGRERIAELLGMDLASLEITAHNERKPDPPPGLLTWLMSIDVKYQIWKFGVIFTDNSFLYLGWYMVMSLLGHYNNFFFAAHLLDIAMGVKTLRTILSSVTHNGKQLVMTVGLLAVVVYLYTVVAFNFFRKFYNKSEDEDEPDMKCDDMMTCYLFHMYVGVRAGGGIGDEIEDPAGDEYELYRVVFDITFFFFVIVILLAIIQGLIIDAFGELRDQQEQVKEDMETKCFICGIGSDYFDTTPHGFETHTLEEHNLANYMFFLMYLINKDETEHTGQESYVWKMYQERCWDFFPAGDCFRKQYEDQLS

purified RyR1 = purified RyR1 (Oryctolagus cuniculus, UniProt P11716); assay: Single channel recordings of purified RyR1 in planar lipid bilayers; format: biochemical, rabbit; details: for Ac1 / Ac2 / Ao1 / Ao2 / Po / τc1 / τc2 (lifetime of the second closed state) / τo1 / τo2 / No. of events: +1 μM SPC; for No. of events: 2 min recordings; for Single channel open probability (Po), representative recording: after 1 μM SPC cis
purified RyR1, sequence (P11716 whole entry, the tested form may be a part): as the sequence (P11716 whole entry) above
How it was run: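 Purified RyR1 from rabbit SR: CHAPS-solubilised, sucrose-gradient purified, reconstituted into phosphatidylcholine liposomes, fused cis into PE:PS:PC (5:3:2) n-decane bilayers. Symmetrical 0.25 M KCl, 20 mM K-HEPES pH 7.4, 22 μM free Ca²⁺ cis. Test compound added cis. For +CaM, 30 min room-temperature preincubation with 1 μM CaM, then 100 nM CaM cis. Recorded at ±35 mV, sampled 10 kHz, filtered 2 kHz, ≥2 min per condition. Dwell times fitted by maximum likelihood to exponential sums.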

[6] = tested on: microsomes from bovine brain cerebrum; assay: Ca2+ release from brain microsomes; details: data not shown

## C[C@H](CCC(=O)NCCC[N+](C)(C)CCCS(=O)(=O)[O-])[C@H]1CC[C@H]2[C@@H]3[C@H](O)C[C@@H]4C[C@H](O)CC[C@]4(C)[C@H]3C[C@H](O)[C@]12C [CHAPS]
[1]; 1% CHAPS detergent
  Effect on glucose permeability of SR vesicles: released a large amount of stored glucose

## CCCCCCCC/C=C\CCCCCCCC(=O)OCC(O)COP(=O)(O)O (centres unmarked) [LPA, oleoyl-lysophosphatidic acid]
[2]
  Ca2+ release from brain microsomes: released a large amount of Ca^2+
[3]
  Effect on [35S]CaM binding to SR vesicles: ineffective
[1]; 50 μM lysophospholipid
  Effect on glucose permeability of SR vesicles: do not disrupt the permeability barrier

## CCCCCCCC/C=C\CCCCCCCC(=O)OC[C@@H](O)COP(=O)([O-])OCC[N+](C)(C)C [LPC, oleoyl-lysophosphatidylcholine]
[2]
  Ca2+ release from brain microsomes: released a large amount of Ca^2+
[3]
  Effect on [35S]CaM binding to SR vesicles: decreased; also recorded: significantly decrease
[1]; 50 μM lysophospholipid
  Effect on glucose permeability of SR vesicles: do not disrupt the permeability barrier
[4]
  Effect in peptide binding experiments: without action

## CCCCCCCCCCCCC/C=C/[C@@H](O)[C@@H](N)COP(=O)(O)O [S1P, D-erythro-sphingosine-1-phosphate]
[3]
  Effect on [35S]CaM binding to SR vesicles: ineffective
[5]; absence of CaM
  Effect on [3H]ryanodine binding: minor inhibitory effect
[5]; presence of CaM
  Effect on [3H]ryanodine binding: further decreased
[1]; 50 μM lysophospholipid
  Effect on glucose permeability of SR vesicles: do not disrupt the permeability barrier

## CCCCCCCCCCCCC/C=C/[C@@H](O)[C@@H](N)COP(=O)(O)OCC[N+](C)(C)C [SPC, D-erythro-sphingosylphosphorylcholine]
Purified RyR1; 22 μM Ca2+
  Ac1: 0.994 ± 0.003
  Ac2: 0.006 ± 0.003
  Ao1: 0.81 ± 0.18
  Ao2: 0.19 ± 0.18
  Po: 0.24 ± 0.10
  τc1: 1.07 ± 0.68 ms
  τc2 (lifetime of the second closed state): 452 ± 140 ms
  τo1: 0.24 ± 0.19 ms
  τo2: 5.09 ± 3.32 ms
  No. of events: 9767 ± 1884
Purified RyR1; 22 μM Ca2+ and 100 nM CaM
  Ac1: 0.96 ±0.03
  Ac2: 0.04 ± 0.03
  Ao1: 0.94 ± 0.05
  Ao2: 0.06 ± 0.05
  Po: 0.18 ± 0.09
  τc1: 2.81 ± 1.66 ms
  τc2 (lifetime of the second closed state): 619 ± 242 ms
  τo1: 0.16 ± 0.12 ms
  τo2: 3.12 ± 2.10 ms
  No. of events: 10,392 ±2633
Purified RyR1; 100 nM CaM, control Po 0.15
  Single channel open probability (Po), representative recording: 0.05
Purified RyR1; absence of CaM, control Po 0.51
  Single channel open probability (Po), representative recording: 0.16
[2]
  Ca2+ release from brain microsomes: released a large amount of Ca^2+
[3]
  Hill-slope of [35S]CaM displacement: 2.3 ± 0.7
  Effect on [35S]CaM binding to SR vesicles: significantly decrease
[5]; absence of CaM, oxidizing conditions (5 mM GSSG)
  Hill-slope of [3H]ryanodine binding dose-response: −2.9 ± 0.2
[5]; absence of CaM, reducing conditions (5 mM GSH)
  Hill-slope of [3H]ryanodine binding dose-response: −1.7 ± 0.04
[5]; presence of CaM
  Effect on [3H]ryanodine binding: did not significantly alter
[1]; 50 μM lysophospholipid
  Effect on glucose permeability of SR vesicles: do not disrupt the permeability barrier
[4]; read-out: IC50 in peptide binding assays
  IC50: 19.4 ± 1.4 µM

## Cn1c(=O)c2c(ncn2C)n(C)c1=O [caffeine]
[6]; 5 mM caffeine
  Ca2+ release from brain microsomes: only had minor effects

## CC(C)[C@@]1(O)[C@@H](OC(=O)c2ccc[nH]2)[C@@]2(O)[C@@]3(C)C[C@]4(O)O[C@@]5([C@H](O)[C@@H](C)CC[C@]35O)[C@@]2(O)[C@@]14C [ryanodine]
[6]; 1 μM ryanodine
  Ca2+ release from brain microsomes: only had minor effects
